Results reported in ChEMBL document CHEMBL1141807, “New phenolic and quinone-methide triterpenes from Maytenus amazonica” (J Nat Prod, 1999).
≈ marks a conversion by molar mass, not a printed value.

Columns and labels:
[1] = system: HT-29; assay: Cytotoxicity against human HT-29 ATCC HTB-38 cells; format: functional, cell-based
In short: (§1)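 Lines maintained in log-phase growth in EMEM/neaa with 5% fetal calf serum, 10-2 M sodium bicarbonate, 0.1 g/L penicillin G and 0.1 g/L streptomycin sulfate. P-388 grown as suspension culture; A-549, HT-29 and MEL-28 as monolayers. Compounds dissolved in DMSO–MeOH (1:9). Read-out IC50 in µg/mL.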

[2] = Cytotoxicity against human SK MEL28 ATCC HTB-72 cells; format: functional, cell-based; conditions: SK-MEL-28; in short: as §1
[3] = target: Aldo-keto reductase family 1 member B1 (Homo sapiens, UniProt P15121); assay: Inhibition of human recombinant aldose reductase
In short: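 Recombinant human aldose reductase, purified by a published method. In vitro inhibition measured by a modified version of that method. Values given as IC50 in µg/mL.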

[4] = system: A549; assay: Cytotoxicity against human A549 ATCC CCl-185 cells; format: functional, cell-based; in short: as §1
[5] = system: P388; assay: Cytotoxicity against mouse P388 ATCC CCL-46 cells; format: functional, cell-based; in short: as §1

SMILES	IC50 [1]	IC50 [2]	IC50 [3]	IC50 [4]	IC50 [5]
Cc1c(O)c(O)cc2c1C(=O)C[C@@H]1[C@@]2(C)CC[C@@]2(C)[C@@H]3C[C@@H](C)C(=O)C[C@]3(C)CC[C@]12C	10 µg/mL (≈ 22.8 µM)	10 µg/mL (≈ 22.8 µM)	57 µM	5 µg/mL (≈ 11.4 µM)	5 µg/mL (≈ 11.4 µM)
C[C@@H]1C[C@@H]2[C@@](C)(CC[C@@]3(C)[C@@]2(C)CC=C2c4cc(O)c(O)c(C=O)c4C=C[C@]23C)CC1=O	10 µg/mL (≈ 23 µM)	10 µg/mL (≈ 23 µM)	57.5 µM	10 µg/mL (≈ 23 µM)	10 µg/mL (≈ 23 µM)
CC1=C(O)C(=O)C=C2C1=C[C@H](O)[C@@H]1[C@@]2(C)CC[C@@]2(C)[C@@H]3C[C@@H](C)C(=O)C[C@]3(C)CC[C@]12C	5 µg/mL (≈ 11.4 µM)	5 µg/mL (≈ 11.4 µM)	57 µM	5 µg/mL (≈ 11.4 µM)	5 µg/mL (≈ 11.4 µM)
CC1=C(O)C(=O)C=C2C1=CC(=O)[C@@H]1[C@@]2(C)CC[C@@]2(C)[C@@H]3C[C@@H](C)C(=O)C[C@]3(C)CC[C@]12C [AMAZOQUINONE]	5 µg/mL (≈ 11.5 µM)	5 µg/mL (≈ 11.5 µM)	57.3 µM	5 µg/mL (≈ 11.5 µM)	2.5 µg/mL (≈ 5.73 µM)
